In brackets after ≈: the same amount, converted by molar mass. Activity calls are given as the source filed them. The calls are words filed in the database; no cut-off is given here.
Tests used:
[1] = test system: Mycobacterium tuberculosis; assay: Antitubercular potency, ratio of Isoniazid MIC to drug MIC against Mycobacterium tuberculosis H37Rv ATCC 27294; type: functional
Escherichia coli [2] = assay: Antibacterial activity against Escherichia coli LCB0012 at 128 ug/mL by broth micro dilution method; type: functional, organism-based
Staphylococcus aureus [3] = assay: Antibacterial activity against Staphylococcus aureus by broth micro dilution method; type: functional
How it was run: (§1)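 MIC90 was found by broth microdilution following NCCLS methods. Compounds were tested up to a top concentration of […]. Linezolid and trovafloxacin served as positive controls and DMSO as the negative control.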

[4] = test system: Staphylococcus epidermidis; assay: Antibacterial activity against methicillin-resistant Staphylococcus epidermidis by broth micro dilution method; type: functional
How it was run: (§2)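 MIC90 was determined by broth microdilution following NCCLS methods. Linezolid and trovafloxacin were run as positive controls, with DMSO as the negative control. Compounds were tested up to a top concentration of 128.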

Enterococcus faecium [5] = assay: Antibacterial activity against Enterococcus faecium by broth micro dilution method; type: functional; how it was run: as §1
Pseudomonas aeruginosa [6] = assay: Antibacterial activity against Pseudomonas aeruginosa by broth micro dilution method; type: functional; how it was run: as §1
Enterococcus faecalis [7] = assay: Antibacterial activity against Enterococcus faecalis by broth micro dilution method; type: functional; how it was run: as §1
Klebsiella pneumoniae [8] = assay: Antibacterial activity against Klebsiella pneumoniae at 128 ug/mL by broth micro dilution method; type: functional, organism-based
Moraxella catarrhalis [9] = assay: Antibacterial activity against Moraxella catarrhalis by broth micro dilution method; type: functional; how it was run: as §1
Haemophilus influenzae [10] = assay: Antibacterial activity against Haemophilus influenzae at 128 ug/mL by broth micro dilution method; type: functional, organism-based
Escherichia coli [11] = assay: Antibacterial activity against Escherichia coli LCB0010 at 128 ug/mL by broth micro dilution method; type: functional, organism-based
Escherichia coli [12] = assay: Antibacterial activity against Escherichia coli LCB0011 at 128 ug/mL by broth micro dilution method; type: functional, organism-based
[13] = test system: Mycobacterium tuberculosis; assay: Antitubercular activity against Mycobacterium tuberculosis H37Rv ATCC 27294 by radiometric respiratory technique; type: functional
Enterococcus faecium [14] = assay: Antibacterial activity against vancomycin-resistant Enterococcus faecium by broth micro dilution method; type: functional; conditions: Enterococcus faecium; how it was run: as §2
Enterococcus faecalis [15] = assay: Antibacterial activity against vancomycin-resistant Enterococcus faecalis by broth micro dilution method; type: functional; how it was run: as §2
Enterococcus faecalis [16] = assay: Antibacterial activity against vancomycin and linezolid-resistant Enterococcus faecalis by broth micro dilution method; type: functional; how it was run: as §2
Staphylococcus aureus [17] = assay: Antibacterial activity against methicillin-resistant Staphylococcus aureus by broth micro dilution method; type: functional; how it was run: as §2
[18] = test system: Mycobacterium tuberculosis; assay: Antitubercular potency, ratio of Rifampicin MIC to drug MIC against Mycobacterium tuberculosis H37Rv ATCC 27294; type: functional
[19] = test system: Staphylococcus epidermidis; assay: Antibacterial activity against Staphylococcus epidermidis by broth micro dilution method; type: functional; how it was run: as §2
Klebsiella pneumoniae [20] = assay: Antibacterial activity against Klebsiella pneumoniae by broth micro dilution method; type: functional; how it was run: as §1
Escherichia coli [21] = assay: Antibacterial activity against Escherichia coli LCB0010 by broth micro dilution method; type: functional; how it was run: as §1
Escherichia coli [22] = assay: Antibacterial activity against Escherichia coli LCB0012 by broth micro dilution method; type: functional; how it was run: as §1
Escherichia coli [23] = assay: Antibacterial activity against Escherichia coli LCB0011 by broth micro dilution method; type: functional; how it was run: as §1
Haemophilus influenzae [24] = assay: Antibacterial activity against Haemophilus influenzae by broth micro dilution method; type: functional; how it was run: as §1
Enterococcus faecium [25] = assay: Antibacterial activity against vancomycin-resistant Enterococcus faecium at 128 ug/mL by broth micro dilution method; type: functional, organism-based; how it was run: as §2
Enterococcus faecalis [26] = assay: Antibacterial activity against vancomycin and linezolid-resistant Enterococcus faecalis at 128 ug/mL by broth micro dilution method; type: functional, organism-based; how it was run: as §2
[27] = test system: Staphylococcus epidermidis; assay: Antibacterial activity against Staphylococcus epidermidis at 128 ug/mL by broth micro dilution method; type: functional, organism-based
Pseudomonas aeruginosa [28] = assay: Antibacterial activity against Pseudomonas aeruginosa at 128 ug/mL by broth micro dilution method; type: functional, organism-based
Moraxella catarrhalis [29] = assay: Antibacterial activity against Moraxella catarrhalis at 128 ug/mL by broth micro dilution method; type: functional, organism-based
Enterococcus faecalis [30] = assay: Antibacterial activity against vancomycin-resistant Enterococcus faecalis at 128 ug/mL by broth micro dilution method; type: functional, organism-based; how it was run: as §2
[31] = test system: Mycobacterium tuberculosis; assay: Antitubercular activity against Mycobacterium tuberculosis H37Rv ATCC 27294 at 256 ug/mL by radiometric respiratory technique; type: functional, organism-based
Staphylococcus aureus [32] = assay: Antibacterial activity against Staphylococcus aureus at 128 ug/mL by broth micro dilution method; type: functional, organism-based
Enterococcus faecium [33] = assay: Antibacterial activity against Enterococcus faecium at 128 ug/mL by broth micro dilution method; type: functional, organism-based
[34] = test system: Staphylococcus epidermidis; assay: Antibacterial activity against methicillin-resistant Staphylococcus epidermidis at 128 ug/mL by broth micro dilution method; type: functional, organism-based; how it was run: as §2
Staphylococcus aureus [35] = assay: Antibacterial activity against methicillin-resistant Staphylococcus aureus at 128 ug/mL by broth micro dilution method; type: functional, organism-based; how it was run: as §2

Row | Structure (SMILES) | Ratio [1] | Activity (Escherichia coli [2]) | MIC90 (Staphylococcus aureus [3]) [µg/mL] | MIC90 [4] [µg/mL] | MIC90 (Enterococcus faecium [5]) [µg/mL] | MIC90 (Pseudomonas aeruginosa [6]) [µg/mL] | MIC90 (Enterococcus faecalis [7]) [µg/mL] | Activity (Klebsiella pneumoniae [8]) | MIC90 (Moraxella catarrhalis [9]) [µg/mL] | Activity (Haemophilus influenzae [10]) | Activity (Escherichia coli [11]) | Activity (Escherichia coli [12]) | MIC [13] [µg/mL] | MIC90 (Enterococcus faecium [14]) [µg/mL] | MIC90 (Enterococcus faecalis [15]) [µg/mL] | MIC90 (Enterococcus faecalis [16]) [µg/mL] | MIC90 (Staphylococcus aureus [17]) [µg/mL] | MIC90 [19] [µg/mL] | MIC90 (Escherichia coli [23]) [µg/mL] | Activity (Pseudomonas aeruginosa [28]) | other results
1 | CCOC(=O)C1=C(O)CC(c2ccccc2)N(C(=O)CCl)C1c1ccccc1 (configuration not stated) | 1.56 | inactive | 32 (≈ 80 µM) | 128 (≈ 320 µM) | 64 (≈ 160 µM) | 64 (≈ 160 µM) | 32 (≈ 80 µM) | inactive | 32 (≈ 80 µM) | inactive | inactive | inactive | 16 (≈ 40 µM) | 16 (≈ 40 µM) | 64 (≈ 160 µM) | 32 (≈ 80 µM) | 64 (≈ 160 µM) | 64 (≈ 160 µM) |  |  | Ratio [18]: 200
2 | N[C@@H]1[C@H]2CN(c3nc4c(cc3F)c(=O)c(C(=O)O)cn4-c3ccc(F)cc3F)C[C@@H]12 [TROVAFLOXACIN] |  |  | < 0.0625 |  | 64 (≈ 154 µM) | 0.125 (≈ 0.3 µM) | 0.128 (≈ 0.307 µM) |  | < 0.0625 |  |  |  |  | 8 (≈ 19.2 µM) | 8 (≈ 19.2 µM) | 16 (≈ 38.4 µM) | 1 (≈ 2.4 µM) | < 0.0625 | < 0.0625 |  | MIC90 (Klebsiella pneumoniae [20]): 0.125 µg/mL (≈ 0.3 µM); MIC90 (Escherichia coli [21]): < 0.0625 µg/mL; MIC90 (Escherichia coli [22]): < 0.0625 µg/mL; MIC90 (Haemophilus influenzae [24]): < 0.0625 µg/mL
3 | CCOC(=O)C1=C(OS(=O)(=O)c2cccc([N+](=O)[O-])c2)CC(c2ccccc2)N(C(=O)CCl)C1c1ccccc1 (configuration not stated) |  | inactive |  |  |  |  | 128 (≈ 219 µM) | inactive |  | inactive | inactive | inactive |  |  |  |  | 128 (≈ 219 µM) |  |  | inactive | Activity (Enterococcus faecium [25]): inactive; Activity (Enterococcus faecalis [26]): inactive; Activity [27]: inactive; Activity (Moraxella catarrhalis [29]): inactive; Activity (Enterococcus faecalis [30]): inactive; Activity [31]: inactive; Activity (Staphylococcus aureus [32]): inactive; Activity (Enterococcus faecium [33]): inactive; Activity [34]: inactive
4 | CCOC(=O)C1=C(OS(=O)(=O)c2ccccc2[N+](=O)[O-])CC(c2ccccc2)N(C(=O)CCl)C1c1ccccc1 (configuration not stated) |  | inactive | 64 (≈ 109 µM) |  |  |  | 128 (≈ 219 µM) | inactive |  | inactive | inactive |  |  | 128 (≈ 219 µM) |  |  |  |  | 128 (≈ 219 µM) | inactive | Activity (Enterococcus faecalis [26]): inactive; Activity [27]: inactive; Activity (Moraxella catarrhalis [29]): inactive; Activity (Enterococcus faecalis [30]): inactive; Activity [31]: inactive; Activity (Staphylococcus aureus [35]): inactive; Activity (Enterococcus faecium [33]): inactive; Activity [34]: inactive
5 | CCOC(=O)C1=C(OS(=O)(=O)c2ccc([N+](=O)[O-])cc2)CC(c2ccccc2)N(C(=O)CCl)C1c1ccccc1 (configuration not stated) | 1.56 | inactive | 16 (≈ 27.3 µM) | 64 (≈ 109 µM) | 32 (≈ 54.7 µM) |  | 16 (≈ 27.3 µM) |  | 32 (≈ 54.7 µM) | inactive | inactive |  | 16 (≈ 27.3 µM) | 16 (≈ 27.3 µM) | 32 (≈ 54.7 µM) | 64 (≈ 109 µM) | 64 (≈ 109 µM) | 64 (≈ 109 µM) | 128 (≈ 219 µM) | inactive | MIC90 (Klebsiella pneumoniae [20]): 64 µg/mL (≈ 109 µM); Ratio [18]: 200
